According to publication PMC8385569 (JACC: Basic to Translational Science, 2021):
pEC50: −log10 of the molar value.

Experiments:
[1] = test system: HL-60 cells; assay: Oxidative burst assay; type: cell-based, human
[2] = test system: mouse permanent coronary artery occlusion model; assay: Mouse MI 28-day treatment, survival and histomorphometry; type: in vivo
[3] = test system: differentiated HL-60 cells; assay: Chemotaxis assay; type: cell-based, human
In short: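 In vitro chemotaxis toward test compound was measured in differentiated HL-60 cells: parental, FPR1-deficient and FPR2 KO lines. EC50 came from a nonlinear concentration-response curve.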

[4] = test system: rat myocardial infarction (permanent coronary artery occlusion); assay: Rat MI 5 days, immunohistochemistry of peri-infarct zone; type: in vivo; conditions: 1 mg/kg, 5 days post-artery ligation
[5] = test system: mouse myocardial infarction (permanent LAD ligation); assay: Mouse MI early short-term treatment, cardiac flow cytometry; type: in vivo; conditions: 3 mg/kg, 3 days post MI, mouse heart
In short: (§1)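 Male C57BL/6 mice, 10-12 weeks old, had the LAD permanently occluded by suture under ketamine/xylazine anesthesia and isoflurane ventilation. Test compound, 3 mg/kg, was given by oral gavage once daily, starting 24 hours post MI. Hearts were analyzed about 3 days after occlusion.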

[6] = test system: noninfarcted rats challenged with LPS; assay: Acute LPS challenge in rat, IL-10; type: in vivo; conditions: 1 mg/kg
In short: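 Adult male Sprague Dawley rats, 6-7 weeks old, without infarction, were dosed with test compound at 1 mg/kg and challenged with LPS. The read-out was IL-10 induction. Blood compound levels were taken 1.5 to 3 hours after dosing.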

[7] = target: T1, human FPR1 (Homo sapiens, UniProt P21462); assay: BRET biosensor signaling, HEK293 cells expressing human FPR1; type: cell-based
T1 sequence (P21462 1-350): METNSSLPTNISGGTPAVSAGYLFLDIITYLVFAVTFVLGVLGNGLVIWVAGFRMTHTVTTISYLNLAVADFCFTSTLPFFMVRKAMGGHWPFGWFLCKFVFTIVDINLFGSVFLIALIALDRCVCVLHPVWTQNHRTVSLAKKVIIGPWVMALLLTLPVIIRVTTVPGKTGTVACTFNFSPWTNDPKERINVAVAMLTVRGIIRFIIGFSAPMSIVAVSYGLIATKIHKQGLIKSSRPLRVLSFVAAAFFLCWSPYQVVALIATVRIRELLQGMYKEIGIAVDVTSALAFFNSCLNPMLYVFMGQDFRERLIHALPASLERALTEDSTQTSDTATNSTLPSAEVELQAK

[8] = test system: rat myocardial infarction (permanent coronary artery occlusion); assay: Rat MI permanent coronary artery occlusion, 6 weeks; type: in vivo; conditions: 1 mg/kg once per day
In short: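 Male Sprague Dawley rats, 6-7 weeks old, had permanent coronary artery occlusion by suture under ketamine/xylazine and isoflurane anesthesia. They received test compound at 1 mg/kg once daily for 6 weeks. LV volumes were measured by echocardiography. Terminally, under isoflurane, a 2.5-F conductance catheter was placed in the LV via right carotid cutdown, with parallel-conductance correction.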

[9] = test system: BioGel-elicited peritoneal macrophages; assay: Zymosan phagocytosis assay; type: cell-based, mouse
[10] = test system: mouse myocardial infarction (permanent LAD ligation); assay: Mouse MI early short-term treatment, histology and in situ hybridization; type: in vivo; conditions: 3 mg/kg, 3 days post MI
In short: as §1

[11] = test system: rat myocardial ischemia-reperfusion injury; assay: Rat ischemia-reperfusion study, 6 weeks; type: in vivo; conditions: 1 mg/kg, rat I/R
In short: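 Male Sprague Dawley rats, 6-7 weeks old, underwent coronary ischemia-reperfusion and received test compound at 1 mg/kg for 6 weeks. Hearts were arrested in diastole, removed and mounted on a modified Langendorff apparatus. Passive LV pressure-volume relationships were recorded ex vivo.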

[12] = test system: isolated human neutrophils; assay: Apoptosis assay of isolated human neutrophils activated with SAA; type: cell-based; conditions: co-incubation with BMS-986235 and SAA, relative to SAA-only treatment
[13] = target: T2, human FPR2 (Homo sapiens, UniProt P25090); assay: BRET biosensor signaling, HEK293 cells expressing human FPR2; type: cell-based; conditions: Gαi1, Gαi2, Gαi3, GαoA, GαoB biosensors; FPR2 relative to FPR1
T2 sequence (P25090 1-351): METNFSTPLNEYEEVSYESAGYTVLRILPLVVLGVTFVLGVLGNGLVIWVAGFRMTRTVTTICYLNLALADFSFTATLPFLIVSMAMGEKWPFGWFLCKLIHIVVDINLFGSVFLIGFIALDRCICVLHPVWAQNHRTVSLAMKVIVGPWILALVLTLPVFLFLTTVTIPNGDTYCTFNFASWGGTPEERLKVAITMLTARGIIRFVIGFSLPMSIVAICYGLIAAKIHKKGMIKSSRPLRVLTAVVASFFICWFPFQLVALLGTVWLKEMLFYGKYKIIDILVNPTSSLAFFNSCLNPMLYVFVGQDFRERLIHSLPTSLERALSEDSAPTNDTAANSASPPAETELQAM
In short: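 HEK293 cells transiently expressed human FPR1 or FPR2 with Gαi1, Gαi2, Gαi3, GαoA or GαoB BRET biosensors, and test compound was titrated. EC50 came from a nonlinear concentration-response curve fit. Selectivity ratio was FPR2 EC50/FPR1 EC50.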

[14] = test system: isolated human whole blood; assay: Human blood assay, cytokine and FPR2 mRNA expression; type: cell-based; conditions: for increase in IL-10 mRNA levels / increase in MCP-1 mRNA versus control: isolated human whole blood; for increase in IL-10 mRNA levels: average

Structure (SMILES): COc1cc(F)c([C@@H]2CNC(=O)[C@H]2NC(=O)Nc2ccccc2)c(F)c1 [BMS-986235, 1-((3S,4R)-4-(2,6-difluoro-4-methoxyphenyl)-2-oxopyrrolidin-3-yl)-3-phenylurea]
- Ymax oxidative burst ([1]; HL-60 FPR1 KO line): 38%
- oxidative burst activity ([1]; HL-60 FPR2 KO line): abolished
- Ymax oxidative burst ([1]; HL-60 cells expressing both receptors): 97%
- pEC50 ([1]; Homo sapiens, HL-60, read-out: EC50 oxidative burst): 6.89
- mortality over the 4 week study ([2]; 3 mg/kg once a day oral): significant reduction
- reduction of infarct scar size relative to vehicle ([2]; 3 mg/kg, 4 weeks of treatment): ~55%
- concentrations at which chemotaxis attenuation was observed ([3]; HL-60 FPR1 KO, bell-shaped response): > 120 nM
- enhancement in chemotaxis ([3]; HL-60 FPR2 KO line): no enhancement
- myocardial CD206 levels at peri-infarct zone versus vehicle [4]: relative increases
- myocardial IL-10 levels at peri-infarct zone versus vehicle [4]: relative increases
- number of total macrophages relative to vehicle [5]: unchanged
- IL-10 induction [6]: efficacious dose
- BRET signal for Gα12 and Gα13 [7]: minimal to no increase
- Infarct Wall Thickness, change vs vehicle [8]: +38%
- LV End Diastolic Volume (echocardiography), change vs vehicle [8]: -26%
- LV End Systolic Volume (echocardiography), change vs vehicle [8]: -29%
- Scar Area, change vs vehicle [8]: -26%
- phagocytosis response above control macrophages ([9]; FPR2 KO-derived peritoneal macrophages): minimal response
- Ymax zymosan phagocytosis ([9]; WT-derived peritoneal macrophages): ~100%
- arginase-1 mRNA within peri-infarct border zone, fold vs vehicle [10]: +6.4 fold
- ex vivo LV pressure-volume curve vs vehicle [11]: left shifted
- reduction of LV volume at end-diastole [11]: 26%
- reduction of LV volume at end-systole [11]: 42%
- transmural thickness of the infarct wall relative to vehicle [11]: without altering
- viable myocardium at the distal end of the MI [11]: trend toward increased
- % Viable Myocardium across infarct wall, increase vs vehicle ([11]; Mid MI region): 31%
- % Viable Myocardium across infarct wall, increase vs vehicle ([11]; Proximal MI region): 31%
- reduction of percentage of viable neutrophils [12]: 12%
- selectivity ratios (FPR2 EC50/FPR1 EC50) [13]: 164- to 614 fold
- increase in IL-10 mRNA levels ([14]; 0.1 μM): 3 fold
- increase in MCP-1 mRNA versus control ([14]; 1 μM): 28 fold
- increase in MCP-1 mRNA versus control ([14]; 10 μM): 54 fold
- increase in IL-10 mRNA levels ([14]; 10 μM): 6 fold
- induction of FPR2 mRNA ([14]; any concentration (0.01-10 µM)): no significant induction
- induction of IL-6 mRNA ([14]; any concentration (0.01-10 µM)): no significant induction
- induction of IL-8 mRNA ([14]; any concentration (0.01-10 µM)): no significant induction
- induction of TNFα mRNA ([14]; any concentration (0.01-10 µM)): no significant induction
